# Hits are enriched below; roughly 4.1% of the tested compounds scored in any of these assays.
# KCNQ1 pot = potentiators or activators of human KCNQ1 potassium channel | P51787 | CHO-K1 KCNQ1, thallium flux FluxOR fluorescence; active compounds read high | B-score at 10 µM | hit rate 0.35% among 310,000;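 active means fluorescence ratio B-score, a plate-corrected score, at least three library SD, with initial intensity B-score within 5 SD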
# Target sequence (P51787 whole entry, looked up): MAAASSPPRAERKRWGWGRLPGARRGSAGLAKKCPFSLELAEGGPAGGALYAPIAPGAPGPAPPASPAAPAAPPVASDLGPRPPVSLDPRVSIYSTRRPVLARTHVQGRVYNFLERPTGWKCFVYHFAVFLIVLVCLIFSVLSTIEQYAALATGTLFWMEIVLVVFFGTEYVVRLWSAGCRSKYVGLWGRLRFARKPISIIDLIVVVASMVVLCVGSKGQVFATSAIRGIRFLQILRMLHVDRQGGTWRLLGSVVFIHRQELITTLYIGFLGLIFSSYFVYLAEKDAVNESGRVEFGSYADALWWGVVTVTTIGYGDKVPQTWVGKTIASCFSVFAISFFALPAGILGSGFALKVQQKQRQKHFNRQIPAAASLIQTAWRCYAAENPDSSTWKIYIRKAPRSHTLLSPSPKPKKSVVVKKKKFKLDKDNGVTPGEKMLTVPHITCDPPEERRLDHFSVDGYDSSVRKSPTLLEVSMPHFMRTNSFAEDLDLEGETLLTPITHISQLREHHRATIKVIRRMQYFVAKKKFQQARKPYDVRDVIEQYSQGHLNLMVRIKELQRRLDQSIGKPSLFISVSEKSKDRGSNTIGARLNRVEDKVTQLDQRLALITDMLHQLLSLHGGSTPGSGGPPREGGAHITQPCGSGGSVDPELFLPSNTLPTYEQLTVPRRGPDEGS
#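 Assay system: stable KCNQ1 CHO-K1 line; medium: assay buffer, equal DMSO in all wells; timing: 90 min dye loading and 20 min compound exposure, both at room temperature; technique: kinetic FluxOR thallium fluorescence, 10-s 1-Hz baseline, 110-s post-stimulus read; read-out basis: B score of baseline-normalized fluorescence ratio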
# hERG rescue = shields human hERG channel from block by proarrhythmic agents. Q12809. CHO-hERG, FluxOR thallium flux, dofetilide IC70 present. activation (rescue from dofetilide block), less the hit threshold, % at 10 µM. hit rate 0.51% among 310,000. AID 1511;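 active means activation above the mean of controls blocked by dofetilide plus 5 SD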;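 further: thallium influx through hERG after potassium depolarization seen as dye fluorescence rise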
# KCNK9 inh = human KCNK9 channel inhibition. B-score at 10 µM. hit rate 1.2% among 310,000. HEK293 KCNK9, FluxOR thallium flux fluorescence; active compounds read low;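 active means ratio B-score over 3 SD below the library mean, with starting fluorescence within 5 SD of its mean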;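 further: negative B-score means less thallium flux so channel inhibition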
# KCNQ1 block = human KCNQ1 channel inhibition | P51787 | CHO-K1 KCNQ1, FluxOR thallium flux fluorescence; active compounds read high | B-score at 10 µM | hit rate 1.3% among 310,000;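 active means compounds whose thallium flux B-score, printed positive for inhibition, exceeds three library SD while starting fluorescence stays within three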;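 further: channel opened by potassium depolarization with thallium stimulus after 20 min compound exposure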
# Cl transport mod = modulates chloride dependent transport by human KCC2 | KCC2 cells, thallium flux FluoZin-2 fluorescence | B-score of Tl+ flux slope (higher = more flux/activation; lower = inhibition) at 10 µM | hit rate 2.2% among 190,000;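 active means thallium flux slope and its plate-corrected score both differing from the plate sample mean at a set confidence after two filtering rounds, in either direction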;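 further: slope of fluorescence scaled to starting intensity during 10 to 20 s after thallium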
# KCNK3 inh = human KCNK3 channel inhibition, primary screen; B-score at 10 µM; AID 602410; CHO-KCNK3 thallium flux, FluxOR fluorescence; active compounds read low; O14649; hit rate 0.84% among 340,000;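 active means B-score under library mean minus 4 SD, starting fluorescence ratio at most library mean plus 5 SD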;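 further: more negative B-score means stronger inhibition of thallium flux through KCNK3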
# KCC2 secondary = KCC2 (human) modulation, secondary assay; shares compounds with Cl transport mod; HEK293-KCC2, thallium flux, FluoZin2 fluorescence; active compounds read high; normalised thallium flux (F/F0 slope) at 10 µM; hit rate 15% among 3,700;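 active means thallium flux slope above the same plate's solvent-only control mean plus 3 SD; inconclusive means the two replicate wells disagree; inactive means no significant difference from solvent-only control wells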
# KCC2 bumet counter = bumetanide-insensitive thallium flux in KCC2 cells with ouabain, counter-screen; shares compounds with Cl transport mod; HEK293-KCC2 + bumetanide/ouabain, thallium flux FluoZin2; active compounds read high; normalized thallium flux at 10 µM; hit rate 49% among 3,700; AID 1714;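 active means thallium entry rate above the same plate's blocked-transporter control wells by more than 3 SD; inconclusive means the two repeat wells disagree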;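 further: raw slope of fluorescence over initial fluorescence between 10 and 20 s after thallium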
# KCC2 secondary2 = KCC2 (human) modulation, second secondary assay | shares compounds with Cl transport mod | AID 1715 | normalized thallium flux at 10 µM | hit rate 23% among 3,700 | HEK293-KCC2, thallium flux FluoZin2 fluorescence; actives lie on both sides; F/F0 rise rate, 10–20 s post-thallium;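 active means thallium flux slope more than 3 SD above or below the plate's solvent-only control mean, mostly below; inconclusive means the two repeat wells disagreed; inactive means no significant shift from solvent-only controls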
# HEK counter1 = parental HEK flux effect, counter-screen | shares compounds with Cl transport mod | HEK293 parental cells, thallium flux FluoZin2, ouabain; baseline-ratio fluorescence slope, 10–20 s after thallium | thallium flux rate (normalised fluorescence) at 10 µM | hit rate 46% among 3,700 | AID 1716;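 active means thallium flux rate significantly above the same plate's solvent-only control wells, beyond their mean plus 3 SD; inconclusive means the two replicate wells gave conflicting results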
# KCC2 ouabain = confirmation of human KCC2 modulators with ouabain | shares compounds with Cl transport mod | HEK293-KCC2, thallium flux FluoZin2 fluorescence; bidirectional: low = inhibitor, high = activator | raw Tl+ flux slope (below DMSO = inhibition, above = activation) at 10 µM | hit rate 48% among 3,700;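 active means thallium flux slope beyond 3 SD from same-plate DMSO control mean in most replicates, usually higher, sometimes lower; inconclusive means repeat tests gave conflicting results; inactive means no significant difference from controls in most replicates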;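 further: slope of initial-normalized fluorescence between seconds 10 and 20 after thallium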
# HEK293 Tl flux2 = acts in parental HEK cells, second KCC2 counter-screen | AID 1718 | hit rate 33% among 3,700 | thallium flux slope at 10 µM | HEK293 parental, thallium flux FluoZin-2 fluorescence slope | shares compounds with Cl transport mod;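 active means thallium flux slope above the same plate's solvent-control mean plus 3 SD in both duplicate wells; inconclusive means duplicate wells that disagreed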;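 further: run without ouabain in cells lacking the KCC2 cotransporter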
# Hits are given with their value; . = inactive; ? = inconclusive; / = not tested or not shown.
SMILES,KCNQ1 pot,hERG rescue,KCNK9 inh,KCNQ1 block,Cl transport mod,KCNK3 inh,KCC2 secondary,KCC2 bumet counter,KCC2 secondary2,HEK counter1,KCC2 ouabain,HEK293 Tl flux2
O=C(NCc1ccc(F)cc1)c1cccc(S(=O)(=O)N2CCOCC2)c1,/,/,/,/,/,.,/,/,/,/,/,/
CCOC(=O)C1CC(CN2C(=O)c3ccccc3C2=O)OC1=O (stereo not drawn),/,/,/,/,/,.,/,/,/,/,/,/
Clc1ccc(OCCn2cnc(Cl)c2Cl)cc1,.,.,.,.,.,.,/,/,/,/,/,/
O=C1C(c2ccccc2)C(c2ccccc2)NC(c2ccccc2)C1c1ccccc1 (stereo not drawn),.,.,.,.,/,.,/,/,/,/,/,/
CC(=O)c1ccc(C(=O)Nc2nnc(-c3ccc(Cl)cc3)o2)cc1,.,.,.,.,22.1,.,0.0219,0.0904,?,0.0452,0.0497,0.0158
COc1cccc(N2C(=O)/C(=C\c3cccs3)NC2=S)c1,.,.,.,.,.,.,/,/,/,/,/,/
COc1ccc(NC(=O)CN(C)CC(=O)Nc2sc3c(c2C#N)CCC3)cc1,/,/,/,/,/,.,/,/,/,/,/,/
O=C(NNS(=O)(=O)c1ccc2ccccc2c1)C1CCN(Cc2ccccc2)CC1,.,.,.,.,/,.,.,.,.,.,?,.
O=c1cc(-c2ccccc2)nc(SCc2ccc(F)cc2)[nH]1,.,.,.,.,3.92,.,.,.,.,.,.,.
COC(=O)COc1cccc(NC(=O)c2cccc(C)c2)c1,.,.,.,.,.,.,/,/,/,/,/,/
COCCCn1c(SCC(=O)Nc2nnc(C)s2)nnc1-c1ccoc1C,.,.,.,.,/,.,.,.,.,.,.,.
CCC(=O)N1CCN(c2ccccc2NC(=O)COc2ccccc2Cl)CC1,.,.,.,.,/,.,.,?,.,?,.,.
Cn1c(=O)c2[nH]c(-c3ccccc3)nc2n(C)c1=O,/,/,/,/,.,/,/,/,/,/,/,/
CCc1ccc(C(=O)COC(=O)c2cc([N+](=O)[O-])ccc2NCCO)cc1,.,.,.,.,-4.3,.,.,.,0.023,.,0.015,.
Cc1ccc(-c2n[nH]c(=O)c3ccccc23)cc1S(=O)(=O)NCCN1CCOCC1,.,.,.,.,.,.,.,0.0087,.,0.0088,.,?
CN(/N=C/c1cc([N+](=O)[O-])ccc1O)c1ccccc1,.,.,.,.,.,.,/,/,/,/,/,/
COc1ccc(Nc2nc(N3CCCC3)nc(N3CCCC3)n2)c(OC)c1,.,.,.,.,-2.38,.,?,.,.,.,.,.
O=C(NCc1ccc2c(c1)OCO2)c1cc(-c2ccccc2)nn1CC1CC(c2cccnc2)=NO1 (stereo not drawn),.,.,.,.,/,.,/,/,/,/,/,/
CC(C)CN1C(=O)/C(=C/c2ccco2)NC1=S,.,.,.,.,53.1,.,.,0.0146,.,0.0583,0.0338,0.018
O=S1(=O)C=C(Oc2ccc(F)cc2)c2ccccc21,.,.,.,.,.,.,/,/,/,/,/,/
CCCOc1ccc(CN(CCC#N)C(=S)NC(=O)c2ccccc2)cc1,14,59,.,.,80,.,0.055,0.11,0.074,0.1,0.11,0.055
CCOC(=O)c1c(N/N=C/c2ccncc2)n[nH]c1C,.,.,.,.,18,.,.,.,.,?,.,.
CC(=O)NCCC(=O)N1CCCC(CNC(=O)c2ccc(-c3ccccc3)cc2)C1 (stereo not drawn),.,.,.,.,-4.5,.,.,.,?,.,0.0133,.
COC(=O)CN1C(=O)C2(C(C#N)=C(N)Oc3n[nH]c(-c4cccs4)c32)c2ccccc21 (stereo not drawn),.,.,.,.,.,.,/,/,/,/,/,/
COC(=O)C(=O)C/C(=N/Nc1ncnc2ccccc12)c1ccc(Cl)cc1,.,.,.,.,/,.,/,/,/,/,/,/
SMILES,KCNQ1 pot,hERG rescue,KCNK9 inh,KCNQ1 block,Cl transport mod,KCNK3 inh,KCC2 secondary,KCC2 bumet counter,KCC2 secondary2,HEK counter1,KCC2 ouabain,HEK293 Tl flux2
C/C(=N\NC(N)=S)c1ccc2c(c1)OCCO2,.,.,.,.,.,.,/,/,/,/,/,/
CCNc1sc(C(=O)c2cccs2)c(N)c1-c1nc2ccccc2s1,.,.,.,.,/,.,/,/,/,/,/,/
C(=N\Nc1nc2ccccc2s1)/c1ccccn1,.,.,.,.,6.91,.,.,?,.,?,.,.
COC(=O)c1ccccc1NC(=O)c1cc2sccc2n1C,.,.,.,.,8.3,.,.,.,.,.,.,.
CC(=O)c1cccc(NC(=O)c2cccc3ccccc23)c1,.,.,.,.,/,.,/,/,/,/,/,/
C=CCSc1nc(N)c(C#N)c(-c2ccc(C)cc2)c1C#N,.,.,.,.,.,.,/,/,/,/,/,/
CC12CCC(C(=O)Nc3nc4ccc(Br)cc4s3)(OC1=O)C2(C)C (stereo not drawn),.,.,.,.,9.7,.,.,0.04,?,0.017,0.035,0.022
Clc1ccc(CCNc2ncnc3nc[nH]c23)cc1,/,/,/,/,.,.,/,/,/,/,/,/
COc1ccc(O)c(C(=O)CC(=O)c2ccc(F)cc2)c1,.,.,.,.,23,.,?,0.07,.,?,0.054,?
CN(C)CCNC(=O)c1ccc(Cl)s1,.,.,.,.,7.3,.,.,.,.,.,.,?
COc1ccc(C[C@H]2CN3C(=NC[C@@H]3Cc3ccc(O)cc3)N2CCNC(=O)c2ccc(C)c(Br)c2)cc1,.,.,.,.,.,.,/,/,/,/,/,/
COC(=O)c1c(C(=O)OC)c(-c2ccc(OC)cc2)n2c1CS(=O)(=O)C2,.,.,.,.,/,.,/,/,/,/,/,/
Cc1nc(C(=O)NNC(=O)c2ccc(Cl)cc2)c(C(F)(F)F)o1,.,.,.,.,17,.,.,0.03,0.039,0.024,0.035,0.02
